Molecules are shown by their SMILES.

The nature of the data set: Toxicity liver stage against HepG2, at 10uM. The following applies: human, HepG2-A16-CD81EGFP cells; read-out: INHIBITION
The class given is cell-based. Further details: test concentration 10 uM, cell line HepG2-A16-CD81EGFP. In short, it runs like this:
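Uninfected HepG2-A16-CD81EGFP cells, 3 × 10^3 per well, 1536-well, plated on prespotted compound at 10 μM final, parasite-free screening media added to match infected plates; puromycin 10 μM positive, DMSO 0.5% negative; run in parallel with 48 h PbLuc assay at 37 °C, 5% CO2; viability by CellTiter-Glo luminescence, normalized to controls.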
For `COC(=O)COn1c(SCC(=O)OC)nc2ccccc2c1=O`, the cytotoxicity at 10 µM was -8.38%.
For `CC(C)CS(=O)(=O)Nc1ccc([C@H]2OCC(=O)N[C@@H]2CO)cc1` the value was 2.79%.
To `CC[C@H]1CN2CC[C@H]1C[C@@H]2CNC(=O)Nc1cccc(C#N)c1` belongs -0.201%; to `CCOCCCNC(=O)C1(C)CCC(=O)N1c1cc(OC)ccc1OC` (centres undefined), 0.957%.
To `Cc1ccc2snc(C(=O)N3CCN(C(=O)NCCC(C)C)CC3)c2c1` belongs -0.964%.
In the case of `CC(O)CN1CCC(=O)N(Cc2ccccc2)Cc2ccccc21` (centres undefined), the cytotoxicity at 10 µM is -3.37%.
For `COCC(O)CN1CCC(=O)N(CC=C(C)C)Cc2ccccc21` (centres undefined) the value was 1.87%; for `O=c1c(NCCNCCO)c(N2CCN(Cc3ccccc3)CC2)c1=O`, -5.9%.
For `Cn1cc(NC(=O)CNC(=O)N2CCN(c3ccc(Cl)cc3)CC2)cn1` the value was 6.9%; for `Cc1cc(C)nc(NCCCC(=O)NCCn2ccc3ccccc32)n1`, -0.1%.
To `O=C(Cn1cnc2sccc2c1=O)NCCCc1nnc2ccccn12` belongs 5.84%; to `COc1ccc(CCC(=O)NCc2cc(C)on2)cc1`, -56.4%.
Take `COC(=O)CN1N=C(C(=O)N2CCCC2)S(=O)(=O)c2ccccc21`: the cytotoxicity at 10 µM is -8.25%.
For `COc1cc(OC)cc(C(=O)NCC(c2cccn2C)N2CCCC2)c1` (centres undefined) the value was 11.2%; for `COc1cccc(NC(=O)NCC(C)(O)CCSC)c1OC` (centres undefined), 0.253%; for `COCCN(Cc1ccoc1)C(=O)c1ccccc1OC`, 6.28%.
Consider `FC1(F)CCNCC12CCN(c1ccccn1)C2` (centres undefined), for which the cytotoxicity at 10 µM was -0.31%.
In the case of `Cc1nccc([C@@H]2C[C@H]3CN(S(=O)(=O)c4ccccc4)C[C@H]3O2)n1`, the cytotoxicity at 10 µM was found to be 1.32%.
For `CC(C)CO[C@@H]1CC[C@H]2[C@H]1OCCN2S(=O)(=O)C1CC1` the value was 4.04%; for `CC(=O)c1cn(CCC(=O)NCCC(=O)O)c2ccccc12`, 7.13%.
For `CC(C)CC1SCC(=O)Nc2c1cnn2-c1ccc(F)cc1` (centres undefined) the value was 6.82%; for `CCOC(=O)c1sc(NC(=O)CN(C)S(C)(=O)=O)c(C#N)c1C`, 16.6%; for `COCCO[C@H]1CCN(C(=O)c2cc(C)on2)[C@H]1Cc1ccccc1`, 8.22%.
For `Cc1ccc(N2CC[C@H](OCC3CC3)[C@@H]2Cc2cnn(C)c2)nn1` the value was -10.7%.
`COc1ccc(CCNC(=O)Cn2ncc3c2c(C)nn3C)cc1`: the cytotoxicity at 10 µM is 8.93%.
To `CC(C)C(=O)N1CCC(c2c(C(N)=O)sc3ccccc23)C1` (centres undefined) belongs -2.66%; to `COCC(=O)N1CCCC(c2nc(N)ncc2-c2cccc(F)c2)C1` (centres undefined), -0.6%; to `Cc1cc(Cc2ccccc2)cc(C2CCCNC2)n1` (centres undefined), -5.89%.
In the case of `c1cc(CCNc2ncc(-c3cnccn3)c(C3CC3)n2)ccn1`, the cytotoxicity at 10 µM amounted to 13.5%.
For `C[C@@H]1CN2C[C@H](O)CC2CN1Cc1ccc2nccnc2c1` (some centres undefined) the value was 5.62%.
To `C[C@H]1CN2C[C@H](O)CC2CN1Cc1ccncc1` (some centres undefined) belongs -3.02%.
For `COc1cccc(S(=O)(=O)N2C[C@H](OC)[C@]3(CCCO3)C2)c1` the value was -25.7%; for `CC(C)CNC(=O)C[S+]([O-])Cc1csc(C2CCCCC2)n1` (centres undefined), -48.5%.
In the case of `Cc1cc(CN(C)C(=O)CNS(=O)(=O)c2cccs2)no1`, the cytotoxicity at 10 µM is -33.4%.
For `CC(CC(=O)c1ccccc1)NC(=O)c1ccon1` (centres undefined) the value was -10.7%; for `Fc1cccnc1N1CCC(NCc2cccc3cn[nH]c23)C1` (centres undefined), 13.6%; for `CCOC(=O)NCCNC(=O)c1cc(Br)cn1C(C)C`, 9.08%.
For `CCNC(=O)Cc1c(C)nc2c(c1C)c(=O)[nH]n2C` the value was 2.62%.
To `Cn1cnc2cc(C(=O)NS(=O)(=O)c3ccc(F)cc3)ccc21` belongs -8.95%; to `CS(=O)(=O)CCSCc1cc(F)cc2cccnc12`, -1.46%.
As for `CCC(NC(=O)CNCC(F)(F)F)c1cc(F)ccc1F` (centres undefined), the cytotoxicity at 10 µM was -4.56%.
To `Cc1cc(C)n(C2CN(CCc3ccccn3)C2)n1` belongs 3.65%; to `OCCN1CCN(CCOCC(F)(F)F)CC1`, -4.47%.
To `COCCc1noc(CN(C)c2cc(C)ncn2)n1` belongs 11.9%.
To `Cc1nc(CNC(=O)N(Cc2ccccc2)CC(C)(C)O)oc1C` belongs -2.28%; to `O=C(c1ccc(O)c(Cl)c1)N(Cc1ccncc1)C1CC1`, -8.99%; to `O=C(NC1CCS(=O)(=O)C1)c1sccc1-c1ccc(F)cc1` (centres undefined), 8.14%.
Regarding `COc1cccc(CNC(=O)C(c2cccc(F)c2)N2CCOCC2)c1` (centres undefined), the cytotoxicity at 10 µM is -6.24%.
For `Cc1ccc(CN(C)C(=O)CN2CC(n3cccn3)C2)o1` the value was -0.0582%; for `O=C(NC1CC1)c1cc(NC(=O)N2CCCC(O)C2)ccc1Cl` (centres undefined), -15.5%.
For `O=C(c1ccccc1)N1CCOC2CNCC[C@H]21` (some centres undefined) the value was -114%; for `O=C(c1ccccc1)N1CCO[C@@H]2CNC[C@@H]21`, -100%; for `CCOCC1CN(S(=O)(=O)C2CC2)Cc2nn(C)cc21` (centres undefined), -112%.
For `CCS(=O)(=O)N1CC[C@H](OC)[C@@H]1Cc1ccncc1` the value was 5.43%; for `Cc1noc(C)c1CN1CC[C@H]2C[C@@H](c3nccs3)O[C@@H]2C1`, -5.33%; for `CCCc1cc(C(=O)N2Cc3cnc(C(C)(C)C)nc3C2)ccn1`, -0.807%.
With `CC(C)[C@H](Nc1nc(C2CCCC2)nc2c1cnn2C)C(N)=O`, the cytotoxicity at 10 µM was -51.5%.
To `CN1CCC(CNC(=O)CCSc2ccc3c(c2)OCCO3)C1` (centres undefined) belongs -3.13%; to `CN(Cc1ccccc1)c1cnn(CC2COCCO2)c(=O)c1` (centres undefined), -12.4%.
For `Cc1ccccc1OCC(=O)N1CCOC2(CNCCOC2)C1` (centres undefined) the value was -2.96%.
`Cn1ccnc1CN1C[C@@H](CN2CCCCCC2)[C@@H](CO)C1`: the cytotoxicity at 10 µM is -2.63%.
Regarding `O=C(O)[C@@H]1CN(Cc2c[nH]c(CC3CCCC3)n2)C[C@H]1c1ccccn1`, the cytotoxicity at 10 µM is 3.86%.
To `CC(C)=CCN1C[C@@H](C(=O)O)C[C@H](C(=O)Nc2ccc(C)nc2)C1` belongs 5.67%; to `COc1ccc(Cn2cc(C(=O)N(C)CCN(C)C)nn2)cc1`, 7.13%; to `O=C(O)COc1ccc(CN2CCCC(CCc3ccccc3)C2)cc1` (centres undefined), 12.1%.
For `COCCCN1C(=O)CC[C@H]2CN(c3cnc4ccccc4n3)CC[C@H]21` the value was 5.77%; for `CCc1cc(CN(Cc2cccnc2)C2CN3CCC2CC3)on1` (centres undefined), 2.09%; for `O=C(Nc1ccccc1)c1cc2n(n1)CCCN(C(=O)c1ccc[nH]1)C2`, 3.99%.
On to `Cc1cc(CN(C)C(=O)C2CC(=O)N(Cc3cccnc3)C2)on1` (centres undefined), for which the cytotoxicity at 10 µM was 2.95%.
For `CCC(C(=O)NCc1ccncc1)N(c1ccccc1)S(C)(=O)=O` (centres undefined) the value was -1.17%; for `Cc1oc(-c2ccsc2)nc1CN1CC[C@@H]2CCCC[C@H]2C1`, 7.16%; for `NC(=O)c1csc(N2CCCC(c3n[nH]c(=O)n3-c3ccccc3)C2)n1` (centres undefined), 8.84%.
To `Cc1nonc1CN(C)CC1(O)CCCN(CCC2CCCCC2)C1=O` (centres undefined) belongs 49.4%; to `COCCN1CCN(Cc2ccc(F)c(C)c2)[C@H]2CS(=O)(=O)C[C@H]21`, -25.5%.
To `Cc1cccnc1CNCC1(O)CCCN(Cc2ccc(F)cc2)C1=O` (centres undefined) belongs -12.3%; to `Cc1ccc(NC2CCN(C(=O)Cc3c(C)noc3C)CC2)nn1`, -8.13%.
On to `Cc1nc(C)n(CC2CCCCN2Cc2nc(-c3ccoc3)no2)n1` (centres undefined), for which the cytotoxicity at 10 µM stood at 1.98%.
To `Cc1nn(-c2ccccc2)nc1C(=O)N1CCCC1c1cnn(C)c1` (centres undefined) belongs -0.857%; to `O=C(c1cccc2c1OCO2)N1CCCC(n2cccn2)C1` (centres undefined), -8.72%; to `CN(C(=O)c1ccccc1Cl)C1CCN(c2ccccn2)CC1`, -0.577%.
Regarding `Cc1nc(C)n(CC2CCCCN2CC(=O)N(C)Cc2ccco2)n1` (centres undefined), the cytotoxicity at 10 µM was 2.65%.
To `Cc1csc(C(Cc2ccsc2)NC(=O)CN(C)Cc2ccccn2)n1` (centres undefined) belongs 0.258%; to `CN(C)CCN1CCCC12CCCN(C(=O)c1cccnc1)C2` (centres undefined), -0.95%; to `Cn1cccc1C(=O)N1CCC2(CC1)CN(c1ccccn1)CCO2`, -10.8%.
For `Cc1ccc2c(n1)N(Cc1csc(C)n1)CCN(C1CCOC1)C2` (centres undefined) the value was 9.28%; for `O=C(NC1CC1)C1=CC2(CCN(CCO)CC2)c2ccccc21`, 1.41%.
For `CN(C)C(=O)[C@@H]1CCO[C@@H]2CCN(CCc3ccccc3)C[C@@H]21` the value was -9.55%.
As for `CC(C)NC(=O)[C@H]1C[C@@H]2[C@@H](C1)OCCN2Cc1cccnc1`, the cytotoxicity at 10 µM stood at 2.39%.
To `CS(=O)(=O)N1CCCC12CCN(Cc1nccs1)CC2` belongs 8.1%.
To `Cc1cccc(CN2CCc3onc(CO)c3C2)n1` belongs 6.81%; to `c1cnc(N2CCC3(CCN(CC4CCCC4)CC3)C2)nc1`, 0.845%.
To `COc1cccc(CN2C[C@@H]3COC[C@]3(COCc3ccncc3)C2)c1` belongs 3.52%.
Turning to `CC(C)NC(=O)N1CC[C@@H](N(C)C)[C@@H]1Cc1ccncc1`, the cytotoxicity at 10 µM turned out to be 5.53%.
To `CCc1cnc(N2C[C@@H]3C[C@H](C(=O)N4CCOCC4)[C@H](C2)O3)nc1` belongs -104%.

These data come from ChEMBL document CHEMBL4513216, “Probing the Open Global Health Chemical Diversity Library for Multistage-Active Starting Points for Next-Generation Antimalarials” (ACS Infect Dis, 2020).
